Active and inactive are the calls of the source. No cut-off for these calls is given here.

For data set [1], the species on record is Cavia porcellus. As to the kind of experiment: Agonist activity at muscarinic acetylcholine receptor in guinea pig ileum assessed as longitudinal muscle contraction at 10^-4 in presence of 10 uM competitive nicotinic antagonist hexamethonium chloride relative to control. It is filed as tissue-based.
For data set [2], the species on record is Cavia porcellus. As to the kind of experiment: Agonist activity at muscarinic acetylcholine receptor in guinea pig ileum assessed as longitudinal muscle contraction measured every 20 mins in presence of 100 uM competitive nicotinic antagonist hexamethonium chloride. Type of data set: tissue-based. The method, boiled down: (§1)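 Isolated ileal muscle, cumulative agonist dose-response curves built every 20 min, read as contraction. pD2 derived; n = 15. Hexamethonium either left out of the bath or raised from 10 to 100 μM.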

For data set [3], the target named is Acetylcholinesterase (Electrophorus electricus) (UniProt O42275). The following applies: 10^-6 M.
The species named for data set [4] is Cavia porcellus. As to the kind of experiment: Agonist activity at muscarinic acetylcholine receptor in guinea pig ileum assessed as longitudinal muscle contraction measured every 20 mins in absence of 10 uM competitive nicotinic antagonist hexamethonium chloride. Type of data set: tissue-based. A digest of the protocol:
as §1

For data set [5], the species on record is Cavia porcellus. As to the kind of experiment: Agonist activity at muscarinic acetylcholine receptor in guinea pig ileum assessed as longitudinal muscle contraction at 10^-6 M in presence of 10 uM competitive nicotinic antagonist hexamethonium chloride relative to control. It is filed as tissue-based.
The species entered for data set [6] is Cavia porcellus. As to the kind of experiment: Agonist activity at muscarinic acetylcholine receptor in guinea pig ileum assessed as longitudinal muscle contraction measured every 20 mins in presence of 0.05 uM physostigmine. It is filed as tissue-based.
The species named for data set [7] is Cavia porcellus. Kind of data set: Agonist activity at muscarinic acetylcholine receptor in guinea pig ileum assessed as longitudinal muscle contraction measured every 20 mins in presence of 10 uM competitive nicotinic antagonist hexamethonium chloride. It is filed as tissue-based. The method, boiled down: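 Isolated ileal muscle in a bath with 10 μM hexamethonium chloride to block ganglionic stimulation. Cumulative concentration-response curves to the test agonist and to acetyl-β-methylcholine (reference agonist) were built alternately on one preparation every 20 min. pD₂ was derived from the curves, n = 15 per drug, means ± SD.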

The nature of data set [8]: Competitive antagonist activity at muscarinic acetylcholine receptor in guinea pig ileum assessed as inhibition of acetyl-beta-methylcholine-induced longitudinal muscle contraction administered 10 mins prior to acetyl-beta-methylcholine induction measured every 20 mins in presence of 10 uM competitive nicotinic antagonist hexamethonium chloride. Type of data set: tissue-based. The following applies: Cavia porcellus, read-out: pA2 (converted). A digest of the protocol: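 Ileal muscle was pretreated for 10 min with a single antagonist dose, then a cumulative acetyl-β-methylcholine concentration-response curve was run, with 10 μM hexamethonium chloride in the bath. Lachesine was the reference antagonist, run the same way. Rightward shift of the log concentration-response curves and any change in shape or maximum were assessed. Values are means ± SD.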

A short description of data set [9]: Competitive antagonist activity at muscarinic acetylcholine receptor in guinea pig ileum assessed as inhibition of 1-(2-acetoxyethyl)pyridinium iodide-induced longitudinal muscle contraction administered 10 mins prior to 1-(2-acetoxyethyl)pyridinium iodide induction measured every 20 mins in presence of 10 uM competitive nicotinic antagonist hexamethonium chloride. It is filed as tissue-based. The following applies: Cavia porcellus, read-out: pA2 (converted). The method, boiled down: (§2)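 Ileal muscle in 10 μM hexamethonium chloride. Tissue conditioned with a single antagonist dose for 10 min before cumulative dose-response curves to the pyridinium agonist. Points are means of equipotent agonist concentrations giving standard responses, from 6–8 experiments.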

In data set [10] the test system is Cavia porcellus. As to the kind of experiment: Non-competitive antagonist activity at muscarinic acetylcholine receptor in guinea pig ileum assessed as inhibition of 1-(2-acetoxyethyl)pyridinium iodide-induced longitudinal muscle contraction at 0.1 uM administered 10 mins prior to 1-(2-acetoxyethyl)pyridinium iodide induction measured every 20 mins in presence of 10 uM competitive nicotinic antagonist hexamethonium chloride. It is filed as tissue-based. A digest of the protocol:
as §2

The species entered for data set [11] is Cavia porcellus. Kind of data set: Agonist activity at muscarinic acetylcholine receptor in guinea pig ileum assessed as longitudinal muscle contraction at 10^-3 M in presence of 10 uM competitive nicotinic antagonist hexamethonium chloride relative to control. Type of data set: tissue-based.
Data set [12] concerns the target Acetylcholinesterase (Electrophorus electricus) (UniProt O42275). Kind of data set: Inhibition of electric eel acetylcholinesterase using acetylcholine as substrate at 3 x 10^-5 M relative to control. The method, boiled down:
(§3)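 Electric eel AChE; substrate 1 mM ACh. Inhibition taken as the lowered rate of ACh decomposition, measured by pH-stat titration. Six experiments per value, reported as means ± SD.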

Data set [13] has the same target. Kind of data set: Inhibition of electric eel acetylcholinesterase using acetylcholine as substrate at 10^-3 M relative to control. A digest of the protocol: as §3
Data set [14] is described as follows: Toxicity in NMRI mouse. Type of data set: organism-based. The following applies: in vivo.
For data set [15], the species on record is Cavia porcellus. As to the kind of experiment: Agonist activity at muscarinic acetylcholine receptor in guinea pig ileum assessed as longitudinal muscle contraction at 3 x 10^-5 M in presence of 10 uM competitive nicotinic antagonist hexamethonium chloride relative to control. It is filed as tissue-based.
In data set [16] the target is Acetylcholinesterase (Electrophorus electricus) (UniProt O42275). Kind of data set: Inhibition of electric eel acetylcholinesterase using acetylcholine as substrate at 10^-5 M relative to control. A digest of the protocol:
as §3

Data set [17] is filed under the species Cavia porcellus. As to the kind of experiment: Agonist activity at muscarinic acetylcholine receptor in guinea pig ileum assessed as longitudinal muscle contraction at 10^-5 M in presence of 10 uM competitive nicotinic antagonist hexamethonium chloride relative to control. Type of data set: tissue-based.
The species entered for data set [18] is Cavia porcellus. As to the kind of experiment: Agonist activity at muscarinic acetylcholine receptor in guinea pig ileum assessed as longitudinal muscle contraction at 3 x 10^-4 M in presence of 10 uM competitive nicotinic antagonist hexamethonium chloride relative to control. It is filed as tissue-based.
Data set [19] deals with Acetylcholinesterase (Electrophorus electricus) (UniProt O42275). As to the kind of experiment: Inhibition of electric eel acetylcholinesterase using acetylcholine as substrate at 3 x 10^-4 M relative to control. The method, boiled down:
as §3

Chain of Acetylcholinesterase (Electrophorus electricus) (O42275 24-633 limits assumed): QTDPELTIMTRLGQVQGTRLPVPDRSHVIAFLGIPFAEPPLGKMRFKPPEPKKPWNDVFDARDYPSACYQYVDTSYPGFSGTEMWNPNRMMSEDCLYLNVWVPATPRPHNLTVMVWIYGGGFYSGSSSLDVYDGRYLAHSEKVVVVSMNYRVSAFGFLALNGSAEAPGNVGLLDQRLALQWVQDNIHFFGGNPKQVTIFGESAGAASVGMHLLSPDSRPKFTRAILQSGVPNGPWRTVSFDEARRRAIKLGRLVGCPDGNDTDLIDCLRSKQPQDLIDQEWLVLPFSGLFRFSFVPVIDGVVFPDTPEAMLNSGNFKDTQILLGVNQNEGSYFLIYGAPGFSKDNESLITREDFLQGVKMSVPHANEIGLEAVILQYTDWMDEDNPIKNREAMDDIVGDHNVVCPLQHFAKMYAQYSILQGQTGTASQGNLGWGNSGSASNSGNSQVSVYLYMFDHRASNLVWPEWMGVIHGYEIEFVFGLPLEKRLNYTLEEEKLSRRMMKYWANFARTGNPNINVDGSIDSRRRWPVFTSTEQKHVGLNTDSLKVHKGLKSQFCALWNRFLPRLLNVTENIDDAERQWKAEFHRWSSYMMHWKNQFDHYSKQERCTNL

As usually defined, the inhibition is the share of the control response that was lost under treatment. Regarding `CC(=O)OCC[n+]1ccccc1`, the %max in the data set listed under Cavia porcellus [1] was 89%; in the data set listed under Cavia porcellus [5] it was 0%. For the same compound, the outcome in the data set listed under Cavia porcellus [2], in the data set listed under Cavia porcellus [4] and in the data set listed under Cavia porcellus [6] was Active. The same compound registered an inhibition in [3] of 23.9%. Further, the pD2 in the data set filed under Cavia porcellus [7] turned out to be 4.62.
On to `CC[N+](C)(C)CCOC(=O)C(O)(c1ccccc1)c1ccccc1` [LACHESINE CHLORIDE], for which the Kb is 0.0024 µM in [8] and 0.00219 µM in [9]. Further, the inhibition result with Cavia porcellus [10] was “Active”.
As a reminder, the LD50 is the dose at which mortality reaches 50%. High values mean lower toxicity, low ones greater toxicity. As for `CC(=O)OCC[n+]1ccc(C)cc1.[Br-]`, the %max in the data set filed under Cavia porcellus [11] and in the data set listed under Cavia porcellus [15] was 0% in each case. In addition, in data set [8], the Kb was 372 µM. Moreover, the inhibition in [12] turned out to be 42.5%; in data set [13] it was 77.4%. In data set [14], this compound gave an LD50 of 2000 µmol/kg.
Regarding `CC(=O)OCC[n+]1ccc(C(C)(C)C)cc1.[Br-]`, the Kb is 37.2 µM in data set [8] and 30.2 µM in data set [9]. The inhibition in data set [16] stood at 32.3%; in [19], 66.2%. Besides, the %max in the data set listed under Cavia porcellus [17] and in the data set filed under Cavia porcellus [18] was 0% in each case. Also, the LD50 in data set [14] turned out to be 2000 µmol/kg.
Turning to `CC(=O)OC(C)C[N+](C)(C)C` (configuration not stated), the outcome in the data set filed under Cavia porcellus [2], in the data set filed under Cavia porcellus [4] and in the data set filed under Cavia porcellus [6] was Active. The pD2 in the data set listed under Cavia porcellus [7] was 7.02.

Values taken from ChEMBL document CHEMBL3244334, “Synthesis of pyridinium analogues of acetylcholine and their interactions with intestinal muscarinic receptors” (J Med Chem, 1979).
